# Results: ChEMBL document CHEMBL1121449, “Synthesis and antineoplastic activity of hydroquinone dialdehydes” (J Med Chem, 1980)
# “And” between values parts separate entries of the source, which are not always exact repeats. Equal entries are not always repeated.
# How the values were obtained:
# Mus musculus [1] = assay: Tested for change in body weight from onset to termination at dose of 5 mg/kg; type: functional
# Method in brief: (§1)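 Female CD-1 mice inoculated ip with 0.1 mL of 10^7 Sarcoma 180 ascites cells/mL. Drug in 0.9% NaCl with 5% ethanol and Tween 80, serially diluted in saline, given ip once daily for 6 days starting 24 h after implantation. Dose based on mean starting weight. Controls received saline. Weight change recorded from day 0 to day 7, as % change.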
# Mus musculus [2] = assay: Tested for change in body weight of Mice bearing Ehrlich carcinoma from onset to termination at dose of 5 mg/kg; type: functional
# Method in brief: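 Female CD-1 mice given ip implants of Ehrlich carcinoma (0.1 mL of 10^7 cells/mL). Drug in saline containing 5% ethanol and Tween 80, injected ip once daily for 6 consecutive days from 24 h post-implant. Controls received 0.9% NaCl. % body weight change measured between tumor implantation (day 0) and day 7.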
# Mus musculus [3] = assay: Tested for change in body weight of Mice bearing […] 755 from onset to termination at dose of 10 mg/kg; type: functional
# Method in brief: (§2)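 Adenocarcinoma 755 implanted ip (0.1 mL of 10^7 cells/mL) in female AKD2F1 mice. Daily ip dosing for 6 days beginning 24 h after implantation, vehicle 0.9% NaCl/5% ethanol/Tween 80, lower doses by saline dilution. Control mice received saline. Weight difference between day 0 and day 7 taken as % change and used as a toxicity measure.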
# Mus musculus [4] = assay: Tested for change in body weight of Mice bearing […] 755 from onset to termination at dose of 20 mg/kg; type: functional; method in brief: as §2
# Mus musculus [5] = assay: Tested for change in body weight of Mice bearing […] 755 from onset to termination at dose of 5 mg/kg; type: functional; method in brief: as §2
# Mus musculus [6] = assay: Tested for mean survival time of Mice bearing Ehrlich carcinoma not surviving 50 days as a percentage at dose of 10 mg/kg; type: functional
# Method in brief: (§3)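 Female CD-1 mice, Ehrlich ascites carcinoma, 0.1 mL of 10^7 cells/mL given ip. Drug in 0.9% NaCl with 5% ethanol and trace Tween 80, serially diluted with saline. Dosed ip at 0.5 mL once daily for 6 days from 24 h post-implant; saline controls. T/C is the mean survival of treated mice dying before 50 days as % of controls. Survivors are those alive ≥50 days.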
# Mus musculus [7] = assay: Tested for mean survival time of Mice bearing Ehrlich carcinoma not surviving 50 days as a percentage at dose of 20 mg/kg; type: functional; method in brief: as §3
# Mus musculus [8] = assay: Tested for mean survival time of Mice bearing Ehrlich carcinoma not surviving 50 days as a percentage at dose of 5 mg/kg; type: functional; method in brief: as §3
# Mus musculus [9] = assay: Tested for mean survival time of Mice bearing […] 755 not surviving 50 days as a percentage at dose of 10 mg/kg; type: functional
# Method in brief: (§4)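 Female AKD2F1 mice, adenocarcinoma 755, 0.1 mL of 10^7 cells/mL given ip. Vehicle 0.9% NaCl/5% ethanol/Tween 80, serially diluted with saline. Dosed ip at 0.5 mL once daily for 6 consecutive days starting 24 h post-implant; saline controls. T/C is the mean survival of non-50-day survivors as % of controls. Survivors are those alive ≥50 days.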
# Mus musculus [10] = assay: Tested for mean survival time of Mice bearing […] 755 not surviving 50 days as a percentage at dose of 20 mg/kg; type: functional; method in brief: as §4
# Mus musculus [11] = assay: Tested for mean survival time of Mice bearing […] 755 not surviving 50 days as a percentage at dose of 5 mg/kg; type: functional; method in brief: as §4
# Mus musculus [12] = assay: Tested for mean survival time treated animal not surviving 50 days as a percentage at dose of 1.25 mg/kg; type: functional
# Method in brief: (§5)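 Female CD-1 mice, Sarcoma 180 ascites, 0.1 mL of 10^7 cells/mL given ip. Drug in 0.9% NaCl, 5% ethanol, Tween 80, serially diluted with saline. Dosed ip at 0.5 mL daily for 6 days from 24 h post-implant; daily dose based on starting mean weight. T/C is the mean survival of treated mice dying before 50 days vs controls. Survivors are those alive ≥50 days out of those treated.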
# Mus musculus [13] = assay: Tested for mean survival time treated animal not surviving 50 days as a percentage at dose of 10 mg/kg; type: functional; method in brief: as §5
# Mus musculus [14] = assay: Tested for mean survival time treated animal not surviving 50 days as a percentage at dose of 15 mg/kg; type: functional; method in brief: as §5
# Mus musculus [15] = assay: Tested for mean survival time treated animal not surviving 50 days as a percentage at dose of 2.5 mg/kg; type: functional; method in brief: as §5
# Mus musculus [16] = assay: Tested for mean survival time treated animal not surviving 50 days as a percentage at dose of 20 mg/kg; type: functional; method in brief: as §5
# Mus musculus [17] = assay: Tested for mean survival time treated animal not surviving 50 days as a percentage at dose of 5 mg/kg; type: functional; method in brief: as §5
# Mus musculus [18] = assay: Tested for change in body weight from onset to termination at dose of 1.25 mg/kg; type: functional; method in brief: as §1
# Mus musculus [19] = assay: (§6) Tested for change in body weight from onset to termination at dose of 10 mg/kg; type: functional
# Method in brief: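 Tumor-bearing mice were dosed ip once daily for 6 consecutive days from 24 h after ip tumor implantation; saline controls. Each group was weighed on day 7, the day after the last injection, and the change from the implantation day (day 0) was expressed as % body-weight change, used as a toxicity measure.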
# Mus musculus [20] = assay: Tested for change in body weight from onset to termination at dose of 15 mg/kg; type: functional; method in brief: as §1
# Mus musculus [21] = assay: Tested for change in body weight from onset to termination at dose of 2.5 mg/kg; type: functional; method in brief: as §1
# Mus musculus [22] = assay: Tested for change in body weight from onset to termination at dose of 20 mg/kg; type: functional; method in brief: as §1
# Mus musculus [23] = assay: Tested for Mice bearing […] 755 surviving at least 50 days out of 5 animal treated at dose of 10 mg/kg; type: functional; method in brief: as §4
# Mus musculus [24] = assay: Tested for Mice bearing […] 755 surviving at least 50 days out of 5 animal treated at dose of 20 mg/kg; type: functional; method in brief: as §4
# Mus musculus [25] = assay: Tested for Mice bearing […] 755 surviving at least 50 days out of 5 animal treated at dose of 5 mg/kg; type: functional; method in brief: as §4
# Mus musculus [26] = assay: Tested for number of animal surviving at least 50 days out of 10 animal treated at dose of 15 mg/kg; type: functional; method in brief: as §5
# Mus musculus [27] = assay: Tested for number of animal surviving at least 50 days out of 10 animal treated at dose of 2.5 mg/kg; type: functional; method in brief: as §5
# Mus musculus [28] = assay: Tested for number of animal surviving at least 50 days out of 10 animal treated at dose of 20 mg/kg; type: functional; method in brief: as §5
# Mus musculus [29] = assay: Tested for Mice bearing Ehrlich carcinoma surviving at least 50 days out of 10 animal treated at dose of 10 mg/kg; type: functional; method in brief: as §3
# Mus musculus [30] = assay: Tested for Mice bearing Ehrlich carcinoma surviving at least 50 days out of 10 animal treated at dose of 20 mg/kg; type: functional; method in brief: as §3
# Mus musculus [31] = assay: Tested for Mice bearing Ehrlich carcinoma surviving at least 50 days out of 10 animal treated at dose of 5 mg/kg; type: functional; method in brief: as §3
# [32] = Tested for inhibition of growth of sarcoma 180 cells in culture; type: functional, cell-based; settings: Mus musculus
# Method in brief: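 Sarcoma 180 cells in suspension in Fischer's medium with 10% horse serum and penicillin/streptomycin, seeded at 10^4 cells/mL. Drug added from 10× stocks in 10% Me2SO/PBS, final 1–100 μM. Control cultures contained 1% Me2SO. Triplicate Coulter counts at 24, 48 and 72 h. IC50 read from a plot of inhibition of cell-number increase at 72 h versus concentration.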
# Mus musculus [33] = assay: Tested for number of animal surviving at least 50 days out of 5 animal treated at dose of 5 mg/kg
# Mus musculus [34] = assay: Tested for number of animal surviving at least 50 days out of 25 animal treated at dose of 15 mg/kg
# Mus musculus [35] = assay: as §6; type: functional; method in brief: as §1; remark: listed apart in the source
# Mus musculus [36] = assay: Tested for number of animal surviving at least 50 days out of 10 animal treated at dose of 10 mg/kg; type: functional; method in brief: as §5
# Mus musculus [37] = assay: Tested for number of animal surviving at least 50 days out of 10 animal treated at dose of 5 mg/kg; type: functional; method in brief: as §5
# Mus musculus [38] = assay: Tested for number of animal surviving at least 50 days out of 10 animal treated at dose of mg/kg; type: functional; method in brief: as §5
Compound,Activity (Mus musculus [1]) [%],Activity (Mus musculus [2]) [%],Activity (Mus musculus [3]) [%],Activity (Mus musculus [4]) [%],Activity (Mus musculus [5]) [%],Activity (Mus musculus [6]) [%],Activity (Mus musculus [7]) [%],Activity (Mus musculus [8]) [%],Activity (Mus musculus [9]) [%],Activity (Mus musculus [10]) [%],Activity (Mus musculus [11]) [%],Activity (Mus musculus [13]) [%],Activity (Mus musculus [16]) [%],Activity (Mus musculus [17]) [%],Activity (Mus musculus [22]) [%],Survivors (Mus musculus [23]),Survivors (Mus musculus [24]),Survivors (Mus musculus [25]),Survivors (Mus musculus [28]),IC50 [32] [µM],also measured
CCCc1c(O)c(C=O)c(C=O)c(O)c1CCC,9,5,-15,-15,-16,202,166,154,22,35,16,178,150,205,-3,4,3,4,0,29,"Activity (Mus musculus [12]): 88%; Activity (Mus musculus [14]): 171%; Mean survival time, treated vs control (T/C) (Mus musculus [15]): 138%; Activity (Mus musculus [18]): 10%; Activity (Mus musculus [19]): -1%; Activity (Mus musculus [20]): 2%; Activity (Mus musculus [21]): 9%; Survivors (Mus musculus [26]): 0; Survivors (Mus musculus [27]): 0; Survivors (Mus musculus [29]): 4; Survivors (Mus musculus [30]): 1; Survivors (Mus musculus [31]): 0; Survivors (Mus musculus [33]): 4; Survivors (Mus musculus [34]): 2"
COc1c(C)c(C)c(OC)c(C=O)c1C=O,15,–,–,–,–,–,–,–,–,–,–,96,103,81,11,–,–,–,0,97,Activity (Mus musculus [35]): 15%; Survivors (Mus musculus [36]): 0; Survivors (Mus musculus [37]): 0
Cc1c(C)c(O)c(C)c(C)c1O [DUROHYDROQUINONE],–,–,–,–,–,–,–,–,–,–,–,–,–,–,–,–,–,–,–,12,–
CC(=O)Oc1c(C)c(C)c(OC(C)=O)c2c1C(OC(C)=O)OC2OC(C)=O (centres undefined),5,4,-15,-14,-7,195,222,168,16,38,59,149,109,109,–,4,1,3,0,< 25,Activity (Mus musculus [35]; 10 mg/kg): -6% and -4%; Survivors (Mus musculus [37]): 0; Survivors (Mus musculus [38]): 0; Survivors (Mus musculus [30]): 3; Survivors (Mus musculus [31]): 2
